Article PMC3573810 (Drug Design, Development and Therapy, 2013)

Assays:
[1] = system: Salmonella typhimurium TA1535; assay type: cell-based; details: NaN3 1 μg/plate alone, no bichalcophene
In short: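 Overnight S. typhimurium TA1535 diluted 10−7, shaken 30 min at 37°C in phosphate buffer with NaN3 (1 μg/plate) plus test compound (10 and 20 μM, or 5 and 10 μM for two compounds) or NaN3 alone. Colonies counted on triplicate plates after 24 h and compared with untreated bacteria. ANOVA with Fisher's PLSD, P<0.05.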

[2] = system: Salmonella typhimurium TA1535; test: Antimutagenicity assay against sodium azide; assay type: cell-based
In short: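 S. typhimurium TA1535 exposed at 37°C for 30 min to test compound (10 and 20 μM, or 5 and 10 μM for two compounds) and NaN3 (1 μg/plate). Pre-exposure adds NaN3 after the 30 min compound step; co-exposure combines all three together. Plated on minimal glucose agar; revertants counted after 48 h, triplicate. Mutant frequency = mutant colonies/viable colonies.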

[N-]=[N+]=[N-].[Na+] [NaN3, sodium azide]
Viability, % of control [1]: 105 % of control
Viability, colonies/plate [1]: 36.9 ± 4.3 colonies/plate
NaN3 mutagenicity, revertant colonies/plate ([2]; NaN3 1 μg/plate alone, spontaneous 34.3 ± 4.0): 384.7 ± 14.7 (0) revertant colonies/plate
Mutant frequency ([2]; NaN3 alone, mutant colonies (Table 6)/viable colonies (Table 3)): 10.43 (100)
